Measurements as given in publication PMC10806771 (Chemical Science, 2023).
Entries after “also recorded” stand apart in the source; their conditions may differ. Blank lines part the entries; values can stand above or below the compound they belong to.

Columns and labels:
trastuzumab [1] = biological target: T1, trastuzumab (Homo sapiens, UniProt P01857); assay: Template-directed conjugation to trastuzumab, LC-FTMS analysis; assay type: biochemical; settings: payload transferred with Fc-III-L6Orn carbonate reactive conjugate
T1 sequence (P01857 1-330 isoform P01857-1): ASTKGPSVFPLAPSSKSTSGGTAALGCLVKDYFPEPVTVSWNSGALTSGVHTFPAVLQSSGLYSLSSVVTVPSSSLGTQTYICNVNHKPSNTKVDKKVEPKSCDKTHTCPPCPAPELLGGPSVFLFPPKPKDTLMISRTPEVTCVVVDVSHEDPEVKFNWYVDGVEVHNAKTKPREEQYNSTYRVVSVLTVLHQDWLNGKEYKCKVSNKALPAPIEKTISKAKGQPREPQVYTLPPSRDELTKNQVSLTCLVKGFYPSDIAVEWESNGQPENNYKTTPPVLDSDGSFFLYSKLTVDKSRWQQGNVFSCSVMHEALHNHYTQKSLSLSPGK

[2] = tested on: mice bearing MDA-MB-231 (PD-L1hi) tumor xenograft; assay: [64Cu]Cu-atezolizumab biodistribution study; assay type: in vivo, mouse; settings: n = 4, ± SD
Method in brief: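 Each received an i.v. dose of 0.25 MBq labelled conjugate (0.05 μg), given with 49.95 μg unlabelled parent antibody to saturate nonspecific Fc receptors. Animals were killed at 2, 24 and 48 h; organs collected, weighed and counted, and results given as %ID g−1. Blocking group at 24 h: co-injected 2 mg unlabelled antibody per mouse. n = 4 per group.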

[3] = tested on: mice bearing MDA-MB-231 xenograft; assay: [64Cu]Cu-atezolizumab PET/CT imaging study; assay type: in vivo, mouse; settings: 9 MBq i.v.; 2, 24, 48 h
[4] = cited from earlier work
trastuzumab [5] = biological target: T1, trastuzumab; assay: Random conjugation experiments with trastuzumab, LC-FTMS; assay type: biochemical; settings: 10 eq., 16h, RT, pH 9.5
[6] = 24 h p.i. + blocking (2 mg cold atezolizumab)

Labeled mAb (trastuzumab [1]): 68%
Selectivity Fc/Fab (trastuzumab [1]): 6.80
Compound: DCAWH N GELVWCT NH2 (disulfide) [DM4]

Compound: [^64Cu]Cu-atezolizumab: atezolizumab-NODAGA prepared with Fc-III-L6Orn-carbonate-NODAGA, radiolabeled with copper-64
Biodistribution, Blood ([2]; 2 h p.i., i.v. 0.25 MBq): 6.3 ± 3.8 % ID g^−1
Biodistribution, Bone ([2]; 2 h p.i., i.v. 0.25 MBq): 2.5 ± 0.4 % ID g^−1
Biodistribution, Heart ([2]; 2 h p.i., i.v. 0.25 MBq): 7.8 ± 0.6 % ID g^−1
Biodistribution, Kidney ([2]; 2 h p.i., i.v. 0.25 MBq): 11.8 ± 1.3 % ID g^−1
Biodistribution, Large intestine ([2]; 2 h p.i., i.v. 0.25 MBq): 1.2 ± 0.5 % ID g^−1
Biodistribution, Liver ([2]; 2 h p.i., i.v. 0.25 MBq): 8.2 ± 0.1 % ID g^−1
Biodistribution, Lung ([2]; 2 h p.i., i.v. 0.25 MBq): 14.3 ± 1 % ID g^−1
Biodistribution, Muscle ([2]; 2 h p.i., i.v. 0.25 MBq): 1.3 ± 0.1 % ID g^−1
Biodistribution, Pancreas ([2]; 2 h p.i., i.v. 0.25 MBq): 1.8 ± 1.6 % ID g^−1
Biodistribution, Skin ([2]; 2 h p.i., i.v. 0.25 MBq): 1.1 ± 0.3 % ID g^−1
Biodistribution, Small intestine ([2]; 2 h p.i., i.v. 0.25 MBq): 3.8 ± 0.9 % ID g^−1
Biodistribution, Spleen ([2]; 2 h p.i., i.v. 0.25 MBq): 28.1 ± 4 % ID g^−1
Biodistribution, Stomach ([2]; 2 h p.i., i.v. 0.25 MBq): 1.6 ± 0.6 % ID g^−1
Biodistribution, Tumor (MDA-MB-231) ([2]; 2 h p.i., i.v. 0.25 MBq): 5 ± 1.2 % ID g^−1
Biodistribution, Blood [2, 6]: 10.9 ± 0.9 % ID g^−1
Biodistribution, Bone [2, 6]: 1.7 ± 0.1 % ID g^−1
Biodistribution, Heart [2, 6]: 4 ± 0.3 % ID g^−1
Biodistribution, Kidney [2, 6]: 4.2 ± 0.1 % ID g^−1
Biodistribution, Large intestine [2, 6]: 2.7 ± 0.2 % ID g^−1
Biodistribution, Liver [2, 6]: 5.3 ± 0.6 % ID g^−1
Biodistribution, Lung [2, 6]: 6.4 ± 0.7 % ID g^−1
Biodistribution, Muscle [2, 6]: 1 ± 0.2 % ID g^−1
Biodistribution, Pancreas [2, 6]: 3.6 ± 0.2 % ID g^−1
Biodistribution, Skin [2, 6]: 2.5 ± 0.4 % ID g^−1
Biodistribution, Small intestine [2, 6]: 2.6 ± 0.1 % ID g^−1
Biodistribution, Spleen [2, 6]: 17.9 ± 0.1 % ID g^−1
Biodistribution, Stomach [2, 6]: 1.5 ± 0.3 % ID g^−1
Biodistribution, Tumor (MDA-MB-231) [2, 6]: 4.3 ± 1 % ID g^−1
Biodistribution, Blood ([2]; 24 h p.i., i.v. 0.25 MBq): 3.1 ± 1.7 % ID g^−1
Biodistribution, Bone ([2]; 24 h p.i., i.v. 0.25 MBq): 4.2 ± 1.7 % ID g^−1
Biodistribution, Heart ([2]; 24 h p.i., i.v. 0.25 MBq): 6.8 ± 0.5 % ID g^−1
Biodistribution, Kidney ([2]; 24 h p.i., i.v. 0.25 MBq): 11.9 ± 1.3 % ID g^−1
Biodistribution, Large intestine ([2]; 24 h p.i., i.v. 0.25 MBq): 6.1 ± 0.9 % ID g^−1
Biodistribution, Liver ([2]; 24 h p.i., i.v. 0.25 MBq): 11.8 ± 1.9 % ID g^−1
Biodistribution, Lung ([2]; 24 h p.i., i.v. 0.25 MBq): 14.2 ± 1.9 % ID g^−1
Biodistribution, Muscle ([2]; 24 h p.i., i.v. 0.25 MBq): 2.8 ± 0.6 % ID g^−1
Biodistribution, Pancreas ([2]; 24 h p.i., i.v. 0.25 MBq): 9.6 ± 3.6 % ID g^−1
Biodistribution, Skin ([2]; 24 h p.i., i.v. 0.25 MBq): 2.7 ± 0.7 % ID g^−1
Biodistribution, Small intestine ([2]; 24 h p.i., i.v. 0.25 MBq): 8.7 ± 0.9 % ID g^−1
Biodistribution, Spleen ([2]; 24 h p.i., i.v. 0.25 MBq): 42.8 ± 10.7 % ID g^−1
Biodistribution, Stomach ([2]; 24 h p.i., i.v. 0.25 MBq): 4.5 ± 2.3 % ID g^−1
Biodistribution, Tumor (MDA-MB-231) ([2]; 24 h p.i., i.v. 0.25 MBq): 11.4 ± 1.8 % ID g^−1
Biodistribution, Blood ([2]; 48 h p.i., i.v. 0.25 MBq): 2 ± 1.2 % ID g^−1
Biodistribution, Bone ([2]; 48 h p.i., i.v. 0.25 MBq): 2.2 ± 0.4 % ID g^−1
Biodistribution, Heart ([2]; 48 h p.i., i.v. 0.25 MBq): 3.8 ± 0.6 % ID g^−1
Biodistribution, Kidney ([2]; 48 h p.i., i.v. 0.25 MBq): 8 ± 1.8 % ID g^−1
Biodistribution, Large intestine ([2]; 48 h p.i., i.v. 0.25 MBq): 3.7 ± 1 % ID g^−1
Biodistribution, Liver ([2]; 48 h p.i., i.v. 0.25 MBq): 8.5 ± 1.6 % ID g^−1
Biodistribution, Lung ([2]; 48 h p.i., i.v. 0.25 MBq): 6.6 ± 0.7 % ID g^−1
Biodistribution, Muscle ([2]; 48 h p.i., i.v. 0.25 MBq): 1.1 ± 0.1 % ID g^−1
Biodistribution, Pancreas ([2]; 48 h p.i., i.v. 0.25 MBq): 3.1 ± 0.2 % ID g^−1
Biodistribution, Skin ([2]; 48 h p.i., i.v. 0.25 MBq): 2 ± 0.8 % ID g^−1
Biodistribution, Small intestine ([2]; 48 h p.i., i.v. 0.25 MBq): 4.8 ± 1.3 % ID g^−1
Biodistribution, Spleen ([2]; 48 h p.i., i.v. 0.25 MBq): 21.3 ± 6.5 % ID g^−1
Biodistribution, Stomach ([2]; 48 h p.i., i.v. 0.25 MBq): 2.1 ± 0.5 % ID g^−1
Biodistribution, Tumor (MDA-MB-231) ([2]; 48 h p.i., i.v. 0.25 MBq): 5.5 ± 2.1 % ID g^−1
PET observations [3]: an important uptake of the radiotracer was observed in liver and in spleen; also recorded: increased contrast of the tumor over time with an optimum at 24 h

Labeled mAb (trastuzumab [1]): 95%
Selectivity Fc/Fab (trastuzumab [1]): Fc selective
Compound: DCAWH N GELVWCT NH2 (disulfide) [FITC]

Labeled mAb (trastuzumab [1]): 97%
Selectivity Fc/Fab (trastuzumab [1]): Fc selective
Compound: DCAWH N GELVWCT NH2 (disulfide) [NODAGA]

Labeled mAb (trastuzumab [1]): 46%
Selectivity Fc/Fab (trastuzumab [1]): 5.40
Compound: PNU-159682
Cytotoxicity relative to doxorubicin [4]: more than thousandfold increased cytotoxicity compared to doxorubicin

Labeled mAb (trastuzumab [5]): 73%
Selectivity Fc/Fab (trastuzumab [5]): 1.46
Compound: O=C(O)CN1CCN(CC(=O)O)CCN(CC(=O)ON2C(=O)CCC2=O)CCN(CC(=O)O)CC1 [DOTA-NHS]

Labeled mAb (trastuzumab [1]): 73%
Selectivity Fc/Fab (trastuzumab [1]): 5.70
Compound: DCAWH N GELVWCT NH2 (disulfide) [DM1]
